Experimental findings from ChEMBL document CHEMBL5149984, “Discovery of HN37 as a Potent and Chemically Stable Antiepileptic Drug Candidate” (J Med Chem, 2021) are described below.

Data set [1] in a line: Clearance in Kunming mouse plasma at 2 mg/kg, iv measured upto 24 hrs by LC-MS/MS method. In kind it is ADME, organism-based. The procedure, abridged:
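Male KM mice fasted 12 h before and 2 h after iv dosing at 2 mg/kg (oral formulation of 5% DMSO/5% Tween 80/saline diluted with saline containing 1% Tween 80); n = 3 per time point. Blood from the retro-orbital venous plexus at 0.083–24 h; plasma extracted with acetonitrile plus internal standard and analysed by LC−MS/MS.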

Data set [2] can be described thus: Cmax in Sprague-Dawley rat brain at 6 mg/kg, po measured upto 24 hrs by LC-MS/MS method. The format is ADME, organism-based. Set-up: time < 24 hrs, dose 6 mg/kg, route po. In short, it runs like this: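 Male SD rats (180−220 g) given single oral doses of 2, 6 and 20 mg/kg; handled as in the mouse PK study (fasted 12 h before and 2 h after dosing, 5% DMSO/5% Tween 80/90% saline formulation). In a separate 6 mg/kg p.o. set, blood and brain were sampled together. Plasma and brain levels by LC−MS/MS.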

Data set [3] is described as follows: AUC(0 to t) in Sprague-Dawley rat blood at 6 mg/kg, po measured upto 24 hrs by LC-MS/MS method. In kind it is ADME, organism-based. Set-up: time < 24 hrs, dose 6 mg/kg, route po. The procedure, abridged: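 Separate experiment in male SD rats given 6 mg/kg orally; blood and brain concentrations measured concurrently. Samples extracted with acetonitrile (brain homogenized in 10 volumes acetonitrile and sonicated) and analysed by LC−MS/MS; AUC0−t by trapezoidal method.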

Data set [4] can be described thus: Metabolic stability in human liver microsomes assessed as half life. In kind it is ADME, Microsome.
Data set [5] deals with CYP1A2 (Homo sapiens, UniProt P05177). As to the kind of experiment: Inhibition of human liver microsome CYP1A2 at 0.10 to 50 uM preincubated with NADPH for 0.5 hrs followed by substrate addition by LC-MS/MS method relative to control. In kind it is ADME. Particulars: liver microsomes, dose 0.1-50 µM. For orientation: Microsomes from liver hold many membrane-bound enzymes, among them those of drug oxidation.

In data set [6] the target is CYP2B6 (Homo sapiens, UniProt P20813). As to the kind of experiment: Inhibition of human liver microsome CYP2B6 at 0.10 to 50 uM preincubated with NADPH for 0.5 hrs followed by substrate addition by LC-MS/MS method relative to control. In kind it is ADME. Particulars: liver microsomes, dose 0.1-50 µM.
Data set [7] has as its target Cytochrome P450 3A4 (Homo sapiens, UniProt P08684). As to the kind of experiment: Time dependent inhibition of human liver microsome CYP3A4 preincubated for 0.5 hrs in presence or absence of NADPH followed by midazolam addition by LC-MS/MS method. The format is ADME, microsomes. In short, it runs like this: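 Human liver microsomes preincubated 0.5 h with 0.10–50 μM test compound, with or without NADPH, then CYP-specific probe substrate added and incubation continued. Metabolite measured by LC-MS/MS; % activity remaining relative to no-compound control; IC50 fitted by Probit model. For CYP3A4, midazolam 1′-hydroxylation and testosterone 6β-hydroxylation were read separately.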

Data set [8] deals with T1, Potassium voltage-gated channel subfamily KQT member 1 (Homo sapiens, UniProt P51787).
T1 sequence (P51787 whole entry): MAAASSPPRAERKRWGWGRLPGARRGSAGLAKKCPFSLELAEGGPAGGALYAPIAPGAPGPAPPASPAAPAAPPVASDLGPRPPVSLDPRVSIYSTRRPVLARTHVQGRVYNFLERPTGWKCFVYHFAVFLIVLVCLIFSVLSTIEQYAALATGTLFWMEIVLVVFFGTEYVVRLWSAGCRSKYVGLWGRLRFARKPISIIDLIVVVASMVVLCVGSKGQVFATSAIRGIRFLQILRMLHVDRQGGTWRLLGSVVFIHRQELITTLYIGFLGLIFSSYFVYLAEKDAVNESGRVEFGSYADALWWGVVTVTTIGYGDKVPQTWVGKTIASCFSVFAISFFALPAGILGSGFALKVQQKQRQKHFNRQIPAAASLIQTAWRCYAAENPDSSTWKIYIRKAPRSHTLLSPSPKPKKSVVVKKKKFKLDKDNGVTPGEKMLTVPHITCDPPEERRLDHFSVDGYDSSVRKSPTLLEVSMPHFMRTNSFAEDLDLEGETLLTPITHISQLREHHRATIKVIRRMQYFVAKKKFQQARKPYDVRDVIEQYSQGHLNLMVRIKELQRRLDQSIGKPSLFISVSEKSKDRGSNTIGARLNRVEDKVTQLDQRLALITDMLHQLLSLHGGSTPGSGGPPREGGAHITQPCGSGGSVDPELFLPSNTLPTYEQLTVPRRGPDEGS
As to the kind of experiment: Agonist activity at human KCNQ1 channel expressed in CHO cells assessed as amplitude change of outward current at 0.1 uM by patch clamp method. The format is cell-based. In short, it runs like this: (§1)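 Whole-cell patch clamp at room temperature on CHO cells (DMEM/F12, 10% FBS) transiently co-transfected with EGFP and hKCNQ1, rKCNQ2, rKCNQ3 A278T, hKCNQ4 or hKCNQ5; KCNQ2/3 at 1:1 cDNA ratio. Pipette solution 145 mM KCl, 5 mM MgATP, pH 7.3; bath 140 mM NaCl, 5 mM KCl, pH 7.4, under perfusion. V1/2 from Boltzmann fits; I/I0 is current amplitude with versus without compound; n = 4−6.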
Background: In patch-clamp work, channel activity is measured electrically.

Data set [9] deals with Potassium voltage-gated channel subfamily KQT member 2 (Rattus norvegicus) (UniProt O88943). As to the kind of experiment: Agonist activity at rat KCNQ2 channel expressed in CHO cells assessed as amplitude change of outward current at 0.1 uM by patch clamp method. In kind it is cell-based. The conditions noted are these: filed as agonist. In short, it runs like this: as §1

Data set [10] has as its system CHO. As to the kind of experiment: Agonist activity at rat KCNQ3 A278T mutant expressed in CHO cells assessed as shift of half voltage of maximal activation at 0.1 uM by patch clamp method. In kind it is cell-based. The conditions noted are these: filed as agonist. The procedure, abridged:
as §1

Data set [11] deals with T2, Potassium voltage-gated channel subfamily KQT member 4 (Homo sapiens) (UniProt P56696).
T2 sequence (whole entry): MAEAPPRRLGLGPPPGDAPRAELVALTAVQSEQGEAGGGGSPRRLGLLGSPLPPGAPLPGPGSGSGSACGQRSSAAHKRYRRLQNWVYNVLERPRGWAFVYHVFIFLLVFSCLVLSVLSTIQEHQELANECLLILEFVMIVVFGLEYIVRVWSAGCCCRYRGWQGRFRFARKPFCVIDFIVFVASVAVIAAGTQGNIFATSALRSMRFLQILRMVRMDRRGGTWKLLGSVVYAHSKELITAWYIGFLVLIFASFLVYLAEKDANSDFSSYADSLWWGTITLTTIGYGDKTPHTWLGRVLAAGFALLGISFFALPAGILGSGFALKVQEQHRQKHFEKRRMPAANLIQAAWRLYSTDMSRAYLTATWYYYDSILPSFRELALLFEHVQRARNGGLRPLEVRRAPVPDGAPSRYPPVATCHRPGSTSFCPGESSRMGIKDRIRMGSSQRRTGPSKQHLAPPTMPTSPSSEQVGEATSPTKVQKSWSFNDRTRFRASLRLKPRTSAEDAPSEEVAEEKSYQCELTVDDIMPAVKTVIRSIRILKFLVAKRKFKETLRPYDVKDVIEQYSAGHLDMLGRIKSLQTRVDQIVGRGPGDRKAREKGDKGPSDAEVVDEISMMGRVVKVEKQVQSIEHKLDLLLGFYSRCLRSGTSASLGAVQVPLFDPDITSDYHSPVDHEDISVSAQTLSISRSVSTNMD
As to the kind of experiment: Agonist activity at human KCNQ4 channel expressed in CHO cells assessed as amplitude change of outward current at 0.1 uM by patch clamp method. The format is cell-based. Particulars: filed as agonist. The procedure, abridged:
as §1

Chain of CYP2B6 (P20813 whole entry): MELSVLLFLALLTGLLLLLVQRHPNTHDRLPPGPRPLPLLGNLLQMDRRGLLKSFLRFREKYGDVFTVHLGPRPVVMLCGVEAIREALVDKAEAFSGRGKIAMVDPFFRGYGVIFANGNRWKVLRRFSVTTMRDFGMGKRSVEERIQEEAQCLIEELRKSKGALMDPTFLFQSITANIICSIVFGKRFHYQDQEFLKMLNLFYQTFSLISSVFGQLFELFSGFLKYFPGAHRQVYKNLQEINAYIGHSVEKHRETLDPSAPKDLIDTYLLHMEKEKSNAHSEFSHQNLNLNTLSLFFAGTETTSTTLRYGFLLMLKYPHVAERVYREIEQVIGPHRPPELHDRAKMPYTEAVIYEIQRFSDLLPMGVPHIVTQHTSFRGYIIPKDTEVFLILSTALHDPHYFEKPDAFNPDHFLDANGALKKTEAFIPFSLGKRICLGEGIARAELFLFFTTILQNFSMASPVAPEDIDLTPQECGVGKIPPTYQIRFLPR
Chain of Cytochrome P450 3A4 (P08684 whole entry): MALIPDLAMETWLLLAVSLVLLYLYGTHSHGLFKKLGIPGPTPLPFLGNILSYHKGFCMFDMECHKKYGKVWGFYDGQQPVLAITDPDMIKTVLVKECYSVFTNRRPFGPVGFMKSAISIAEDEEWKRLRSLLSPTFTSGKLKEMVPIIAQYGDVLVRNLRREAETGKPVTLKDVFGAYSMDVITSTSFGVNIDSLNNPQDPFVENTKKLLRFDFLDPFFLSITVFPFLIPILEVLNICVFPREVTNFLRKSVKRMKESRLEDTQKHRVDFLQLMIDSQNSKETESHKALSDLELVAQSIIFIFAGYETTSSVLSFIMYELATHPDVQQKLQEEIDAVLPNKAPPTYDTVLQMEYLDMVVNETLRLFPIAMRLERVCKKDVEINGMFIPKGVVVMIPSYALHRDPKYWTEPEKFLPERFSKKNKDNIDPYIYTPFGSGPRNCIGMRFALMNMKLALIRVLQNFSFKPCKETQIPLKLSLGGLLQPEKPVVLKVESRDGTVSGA
Chain of CYP1A2 (P05177 whole entry): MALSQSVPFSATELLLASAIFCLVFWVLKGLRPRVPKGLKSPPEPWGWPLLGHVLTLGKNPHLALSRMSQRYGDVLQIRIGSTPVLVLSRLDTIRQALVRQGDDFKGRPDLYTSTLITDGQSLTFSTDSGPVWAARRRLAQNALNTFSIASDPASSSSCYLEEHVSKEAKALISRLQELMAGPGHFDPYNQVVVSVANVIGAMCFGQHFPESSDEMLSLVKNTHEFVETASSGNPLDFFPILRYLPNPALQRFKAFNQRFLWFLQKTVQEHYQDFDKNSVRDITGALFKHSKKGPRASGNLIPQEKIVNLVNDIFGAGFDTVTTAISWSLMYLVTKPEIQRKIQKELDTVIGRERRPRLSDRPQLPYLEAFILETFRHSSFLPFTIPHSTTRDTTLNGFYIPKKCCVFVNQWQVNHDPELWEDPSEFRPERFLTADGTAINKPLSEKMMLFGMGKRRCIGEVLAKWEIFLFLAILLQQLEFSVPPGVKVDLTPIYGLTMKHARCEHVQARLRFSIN
Chain of Potassium voltage-gated channel subfamily KQT member 2 (Rattus norvegicus) (O88943 whole entry): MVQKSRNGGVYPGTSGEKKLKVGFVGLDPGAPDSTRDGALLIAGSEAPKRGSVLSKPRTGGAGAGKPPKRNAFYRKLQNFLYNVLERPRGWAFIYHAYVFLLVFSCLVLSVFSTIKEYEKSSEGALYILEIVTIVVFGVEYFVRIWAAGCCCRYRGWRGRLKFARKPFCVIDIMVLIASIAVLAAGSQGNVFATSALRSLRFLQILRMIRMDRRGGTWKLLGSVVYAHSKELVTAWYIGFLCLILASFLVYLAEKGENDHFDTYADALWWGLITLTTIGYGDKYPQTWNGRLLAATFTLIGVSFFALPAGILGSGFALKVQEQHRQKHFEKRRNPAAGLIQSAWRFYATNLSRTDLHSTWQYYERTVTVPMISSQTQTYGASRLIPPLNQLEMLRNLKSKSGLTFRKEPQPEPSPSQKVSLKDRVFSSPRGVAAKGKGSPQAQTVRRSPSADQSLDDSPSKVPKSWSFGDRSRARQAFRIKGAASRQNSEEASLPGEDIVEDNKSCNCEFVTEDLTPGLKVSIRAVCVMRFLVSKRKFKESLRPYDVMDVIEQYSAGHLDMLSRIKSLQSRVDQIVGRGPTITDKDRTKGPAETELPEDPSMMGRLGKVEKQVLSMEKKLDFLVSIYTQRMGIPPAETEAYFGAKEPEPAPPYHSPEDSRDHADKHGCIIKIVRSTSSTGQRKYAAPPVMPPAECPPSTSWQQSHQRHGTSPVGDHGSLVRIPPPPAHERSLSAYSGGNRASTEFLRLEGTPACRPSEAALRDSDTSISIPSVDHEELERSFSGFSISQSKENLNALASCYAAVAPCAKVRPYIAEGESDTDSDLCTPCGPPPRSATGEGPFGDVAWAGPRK

In general, clearance refers to the volume of plasma or blood freed of the substance per unit of time. High values mean efficient removal, low ones inefficient removal. What is called Cmax is the peak of the concentration-time curve. One may read the AUC(0-t) as exposure summed from dosing to a finite time, without extrapolation to infinity. Low values mean low exposure, high ones high exposure. A word on the half-life: it is how long it takes for the measured level to halve. As usually defined, the inhibition is how much of the control response was suppressed. As a reminder, the IC50 is the concentration that inhibits the measured activity by half. Higher therefore signals weaker potency in that assay. The compound `C#CCN(Cc1ccc(F)cc1)c1cc(C)c(NC(=O)OC)c(C)c1` had a clearance in data set [1] of 61.3 mL/min/kg. Besides, the Cmax in data set [2] stood at 578 ng/mL. Further, in [3], the AUC(0-t) at 24 h worked out at 533 ng·h/mL. In addition, the half-life in [4] came to 27.7 min. In addition, the inhibition at 0.5 h, up to 50 µM in [5] and in data set [6] was below 25% throughout. The compound also returned an IC50 in data set [7] above 50 µM. Besides, the Activity was 0.99 in data set [8], 3.4 in [9], -43.1 mV in data set [10] and 3.76 in data set [11].
